# Measurements: PMC7945681 (Journal of materials chemistry. B, 2020)
# Columns and labels:
# VCAM1^+ BMECs = assay type: cell-based, human; settings: for co-localization of the cis isomer with anti-VCAM1 antibody: VCAM1^+ BMECs, confocal microscopy
# human VCAM1 = assay: SPR measurement of peptide-VCAM1 binding; settings: for ∣ΔΔGB∣: ∣ΔGB,trans – ΔGB,cis∣ from SPR values
# Outline: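 Peptide-functionalised gold sensor chips, with three sensors per ligand and ligand density measured by variable angle spectroscopic ellipsometry. Chip-bound peptide was conditioned to cis or trans isomer, then exposed to human VCAM1 at 0.01–1 mg mL−1 in PBS. KD was determined for each isomer.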
Substance,"binding to BMECs in trans configuration (VCAM1^+ BMECs; BMEC labelling, fluorescence microscopy)",co-localization of the cis isomer with anti-VCAM1 antibody (VCAM1^+ BMECs),"KD,trans/KD,cis (human VCAM1; affinity shift between trans and cis isomers, SPR)",∣ΔΔGB∣ (human VCAM1)
cycloAZOB[G-VHAKQHRN-K*] (sidechain bridge or staple),negligible binding,clear co-localization,~ 130,2.93
cycloAZOB[G-VHAKQHRN-K*]-K(Biotin) (sidechain bridge or staple),–,co-localization with anti-VCAM1 antibodies in cis configuration,–,–
cycloAZOB[G-VHNKQHRP-K*] (sidechain bridge or staple),–,–,–,1.84
cycloAZOB[G-VHPKQHRP-K*] (sidechain bridge or staple),–,–,–,1.52
cycloAZOB[G-VHPKQHRS-K*] (sidechain bridge or staple),–,–,–,2.52
